Assay results gathered from unrelated publications.
Each line is one published result; the experiments were not run side by side.
Target: Serine/threonine-protein kinase BRSK2 (BRSK2, Homo sapiens, UniProt Q8IWQ3)
One construct used (Q8IWQ3 1-736): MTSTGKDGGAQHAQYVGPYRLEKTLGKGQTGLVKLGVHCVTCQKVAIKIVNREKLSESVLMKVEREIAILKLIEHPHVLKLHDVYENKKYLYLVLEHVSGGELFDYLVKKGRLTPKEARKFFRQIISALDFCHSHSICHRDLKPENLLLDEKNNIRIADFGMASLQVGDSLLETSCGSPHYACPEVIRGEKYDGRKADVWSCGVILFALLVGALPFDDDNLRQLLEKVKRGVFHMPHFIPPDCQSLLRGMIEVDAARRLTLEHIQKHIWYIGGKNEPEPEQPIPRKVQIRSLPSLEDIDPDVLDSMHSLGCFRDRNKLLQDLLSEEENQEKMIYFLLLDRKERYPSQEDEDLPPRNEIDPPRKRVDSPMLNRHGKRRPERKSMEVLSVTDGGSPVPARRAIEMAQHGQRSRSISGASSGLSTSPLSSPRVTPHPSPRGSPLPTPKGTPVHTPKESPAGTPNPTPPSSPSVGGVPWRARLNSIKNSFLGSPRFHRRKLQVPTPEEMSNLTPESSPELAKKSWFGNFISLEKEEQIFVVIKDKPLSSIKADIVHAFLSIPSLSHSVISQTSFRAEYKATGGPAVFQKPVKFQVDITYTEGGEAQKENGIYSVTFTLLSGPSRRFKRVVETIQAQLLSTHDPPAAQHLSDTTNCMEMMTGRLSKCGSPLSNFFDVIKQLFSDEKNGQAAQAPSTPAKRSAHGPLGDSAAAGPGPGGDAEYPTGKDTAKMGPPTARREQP

SMILES	observed	mode	method	tested at	measurement	value
Cc1c(C(=O)O)cc(-c2ccc(C3CCNCC3)cc2)c2ccc(-c3ccc(C(F)(F)F)cc3)cc12	binding		competition with immobilised ligand	1 µM	remaining binding	100%
FC(F)(F)Oc1cccc(-c2cnc3ccc(-c4ccncc4)nn23)c1	enzyme activity	inhibitor	radiometric	1 µM	activity vs control	81%
CCCOc1ccc(OC)c(F)c1C(=O)c1ccc(C(=O)N[C@@H]2CNC[C@H]2NC(=O)c2ccc3[nH]ncc3c2)cc1	enzyme activity	inhibitor		10 µM	remaining activity	33%
N#CCCc1ccc2c(c1)-c1[nH]c3ccc([N+](=O)[O-])cc3c1CC(=O)N2	cell-free assay			0.5 µM	remaining signal	42%
O=C(Nc1cnn(-c2csc(C(=O)NC3COC3)c2)c1)Nc1ccccc1Cl	enzyme activity	inhibitor		5 µM	remaining activity	102%
CC(C)(C)c1nc2c(s1)c1nc(N)ncc1c1ccc(NS(=O)(=O)c3c(F)cccc3F)c(F)c12	enzyme activity	inhibitor	radiometric	1 µM	remaining activity	88%
CN(C)S(=O)(=O)c1ccc2c(c1)/C(=C/c1cc3c([nH]1)CCCC3)C(=O)N2	cell-free assay			0.5 µM	remaining signal	48.7%
CN([C@@H]1CCc2c(CC(=O)O)c3ccccc3n2C1)S(=O)(=O)c1ccc(F)cc1	cell-free assay		competition with immobilised ligand	1 µM	remaining binding	100%
Cc1cc(NC(=O)c2cccc3cc(-c4cccc5[nH]nc(N)c45)ccc23)ccc1F	enzyme activity	inhibitor		0.1 µM	activity vs control	100%
Cn1nc(C(=O)NCc2ccc(C(=O)O)cc2)cc1-c1ccc2[nH]ccc2c1	cell-free assay		competition with immobilised ligand	0.1 µM	remaining binding	100%
Nc1nc(Nc2ccccc2)sc1C(=O)c1c(F)cccc1F	enzyme activity	inhibitor		10 µM	remaining activity	55%
Cc1ccc(C(=O)Nc2ccc(CN3CCN(C)CC3)c(C(F)(F)F)c2)cc1C#Cc1cnc2cccnn12	enzyme activity	inhibitor		23.5 nM	remaining activity	92%
COc1cc(/C=C/C(=O)CC(=O)/C=C/c2ccc(O)c(OC)c2)ccc1O	enzyme activity	inhibitor		1 µM	activity vs control	88%
CNCc1ccccc1-c1csc([C@@H](C)Nc2nc(C)nc3cc(OC)c(OC)cc23)c1	cell-free assay		competition with immobilised ligand	1 µM	remaining binding	100%
Oc1ccc(-c2nc(-c3ccncc3)c(-c3ccc(F)cc3)[nH]2)cc1	cell-free assay			0.5 µM	remaining signal	101%
COc1cc(Nc2cnc(C#N)c(O[C@H](C)CN(C)C)n2)ncc1-c1cnn(C)c1	enzyme activity	inhibitor	radiometric	1 µM	remaining activity	23%
CS(=O)(=O)NCC[C@H](NC(=O)c1cncc2c1cnn2-c1ccc(F)cc1)c1ccnc(S(C)(=O)=O)c1	cell-free assay		competition with immobilised ligand	1 µM	remaining binding	77%
Nc1nc(NC2CCCCC2)sc1C(=O)c1ccccc1	enzyme activity	inhibitor		10 µM	remaining activity	93%
CCN(CC)CCNC(=O)c1c(C)[nH]c(/C=C2\C(=O)Nc3ccc(F)cc32)c1C	enzyme activity	inhibitor		10 µM	inhibition	82%
Nc1nc(Nc2ccc(S(N)(=O)=O)cc2)nn1C(=O)c1c(F)cccc1F	cell-free assay			0.5 µM	remaining signal	49%
Oc1cccc(-c2nc(N3CCOCC3)c3oc4ncccc4c3n2)c1	enzyme activity	inhibitor		10 µM	remaining activity	99%
CN(C)C(=O)Cn1cc(-c2nc(C3(c4ccc(-c5cnc(N)nc5)cc4)CC3)no2)cn1	cell-free assay		competition with immobilised ligand	1 µM	remaining binding	77%
FC(F)c1nc2ccccc2n1-c1nc(N2CCOCC2)nc(N2CCOCC2)n1	enzyme activity	inhibitor		10 µM	remaining activity	88%
Nc1ncnc2occ(-c3ccc(NC(=O)Nc4cc(C(F)(F)F)ccc4F)cc3)c12	cell-free assay	inhibitor		20 µM	remaining signal	6.6%
CCS(=O)(=O)c1cc2cc(C[C@](O)(CC(C)(C)c3ccc(F)cc3C(N)=O)C(F)(F)F)[nH]c2cn1	cell-free assay		competition with immobilised ligand	1 µM	remaining binding	100%
CNc1cccc2cc(C(=O)Nc3ccc(C(=O)O)cc3)c(=O)[nH]c12	enzyme activity	inhibitor		10 µM	inhibition	7.8%
Cc1ccc(Nc2nccc(N(C)c3ccc4c(C)n(C)nc4c3)n2)cc1S(N)(=O)=O	enzyme activity	inhibitor		10 µM	inhibition	-11%
FC(F)(F)c1ccc2c(c1)nc(-c1cccnc1)n2C1CC1	cell-free assay		competition with immobilised ligand	1 µM	remaining binding	90%
